SENP8 block-1: SENP8 (human) protease inhibition; 360,000 tested, 0.64% active; inhibition, % at 20 µM; Q96LD8; recombinant SENP8, Nedd8 substrate fluorescence; in the data active = inhibition mostly above about 40%, no sharp cut-off; inactive = mostly below about 27%
Target sequence (Q96LD8 whole entry, looked up): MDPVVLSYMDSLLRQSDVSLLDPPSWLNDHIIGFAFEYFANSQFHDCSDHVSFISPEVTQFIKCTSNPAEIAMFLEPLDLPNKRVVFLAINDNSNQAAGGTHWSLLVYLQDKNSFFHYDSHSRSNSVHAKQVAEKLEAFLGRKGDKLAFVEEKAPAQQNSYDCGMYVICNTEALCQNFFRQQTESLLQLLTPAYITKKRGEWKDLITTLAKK
SENP8 block-2: inhibitors of human SENP8 protease | Q96LD8 | purified SENP8, Z-RLRGG-aminoluciferin cleavage, luminescence | inhibition, % at 10 µM | 330,000 tested, 1.2% active | AID 2540; in the data active = inhibition above about 50%
SENP7 block: inhibitors of human SENP7 protease; recombinant SENP7, Z-RLRGG-aminoluciferin luminescence, 40 min; 330,000 tested, 1.5% active; AID 434973; inhibition, % at 5 µM;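 active = inhibition above about 50% at the single test dose, limit read from the data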;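 also: plate controls were DMSO with enzyme for no effect and no enzyme buffer wells for full effect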
SENP1 inh: blocks the human SENP1 SUMO protease catalytic domain | Q9P0U3 | recombinant SENP1 catalytic domain, CyPet-SUMO1-YPet FRET cleavage | inhibition, % at 10 µM | 360,000 tested, 0.21% active | AID 624204;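 active = inhibition at least 30% at 10 µM, raw YFP signal under a set limit, fluorescence ratio 0.5 to 1.5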;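 also: 0% = enzyme with DMSO and 100% = no enzyme wells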
Target sequence (Q9P0U3 419-644 limits assumed): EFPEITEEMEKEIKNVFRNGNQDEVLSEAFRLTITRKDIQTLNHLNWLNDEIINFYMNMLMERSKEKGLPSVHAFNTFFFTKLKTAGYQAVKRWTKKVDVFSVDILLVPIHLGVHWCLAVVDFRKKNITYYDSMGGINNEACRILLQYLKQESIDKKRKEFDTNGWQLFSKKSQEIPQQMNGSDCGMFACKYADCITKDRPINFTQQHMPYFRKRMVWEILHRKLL
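Controls: no-enzyme wells low, DMSO-plus-enzyme wells high control. Test system: human recombinant His6-tagged SENP1 catalytic domain enzyme. Reagent: SFCypet-SUMO1-SFYpet FRET protein substrate, 25 nM final. Doses: one dose per compound, 10 µM, 0.5% DMSO. Detection: FRET, CFP and YFP emission. Timing: 50 min reaction at room temperature.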
Platelet DG rel: platelet dense granule release activity. human platelet-rich plasma, SFLLRN dense granule ATP release, luminescence. inhibition, %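 (compounds screened at 7.5 µM in platelet-rich plasma)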. 300,000 tested, 0.22% active;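 active = mean replicate score, as percent of positive control, at or above 50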
SENP6 inh: SENP6 protease inhibition; Q9GZR1; Recombinant SENP6 catalytic domain, aminoluciferin luminescence; inhibition, % at 10 µM; 330,000 tested, 1.8% active; AID 2599;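 active = inhibition above about 50% at the single tested dose, limit read from the data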;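 also: plate controls were DMSO wells with enzyme for no effect and DMSO wells lacking enzyme for full effect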
SENP8 confirm: human SENP8 inhibition, confirmed; shares compounds with SENP7 block; Recombinant SENP8, Z-RLRGG-aminoluciferin luminescence, 60 min; inhibition, % at 12.5 µM; 6,200 tested, 40% active;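 active = mean inhibition across replicates above about 50%, limit read from the data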
SENP6 conf: human SENP6 inhibition, confirmed. shares compounds with SENP7 block. 6,200 tested, 58% active. inhibition, % at 12.5 µM. recombinant SENP6, Z-RLRGG-aminoluciferin luminescence
SENP7 confirm: human SENP7 inhibition, confirmed | shares compounds with SENP7 block | recombinant SENP7, Z-RLRGG-aminoluciferin luminescence, 40 min | inhibition, % at 12.5 µM | 6,200 tested, 69% active | AID 488917
Casp3 select: caspase-3 inhibition (SENP selectivity assay). shares compounds with SENP7 block. purified caspase-3, Z-DEVD-aminoluciferin luminescence, 60 min. inhibition, % at 12.5 µM. 6,200 tested, 60% active;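 active = mean inhibition above about 50%, limit read from the data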;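 also: plate controls were enzyme with DMSO for no effect and wells without caspase-3 for full effect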
Target sequence (P42574 28-227 limits assumed): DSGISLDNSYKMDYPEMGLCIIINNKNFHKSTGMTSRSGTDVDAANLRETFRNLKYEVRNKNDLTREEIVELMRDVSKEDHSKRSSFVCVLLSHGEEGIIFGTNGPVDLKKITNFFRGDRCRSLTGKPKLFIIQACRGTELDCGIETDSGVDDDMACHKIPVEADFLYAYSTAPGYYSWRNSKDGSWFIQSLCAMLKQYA
Luc interf: counter-screen for SENP inhibitors: luminescence interference. shares compounds with SENP7 block. Pre-incubated SENP8/Z-RLRGG-aminoluciferin, luciferase luminescence interference. 6,200 tested, 39% active. AID 488919. inhibition, % at 12.5 µM;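 active = mean inhibition above about 50% when retested at one dose, limit read from the data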;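 also: plate controls were DMSO wells with completed reaction for no effect and substrate without enzyme for full effect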
The depositor's hits bear a star; / = no result given. The list is not random: actives were taken first. Their share in the collection is about 2.6%.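 The calls were made as follows, unless noted: active = mean inhibition above about 50% in the one-dose retest (limit read from the data); inactive = the rest.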

SMILES | SENP8 block-1 | SENP8 block-2 | SENP7 block | SENP1 inh | Platelet DG rel | SENP6 inh | SENP8 confirm | SENP6 conf | SENP7 confirm | Casp3 select | Luc interf
Cc1nnc(SC/C=C/c2ccccc2)n(N)c1=O | 8.3 | 2.9 | -2.5 | 2.2 | / | 1.0 | / | / | / | / | /
CCN(CC)S(=O)(=O)c1ccc2oc(Nc3ccccc3)nc2c1 | 15.2 | 32.0 | 31.1 | 1.2 | 6.6 | 54.7* | 28.3 | 24.2 | 70.7* | 25.1 | -1.8
Cc1ccccc1C(=O)NC(=S)Nc1ccc(S(=O)(=O)N(C)c2ccccc2)cc1 | 28.2 | -3.6 | -1.7 | 0.0 | -3.6 | -1.4 | / | / | / | / | /
Cc1ccc(/C=C/c2nc3ccccc3s2)s1 | -114.3 | 85.7* | 9.6 | -1.7 | 14.9 | 91.6* | 97.4* | 100.1* | 103.2* | 95.2* | 78.0*
COc1cccc(-c2nc3ccccc3c(=O)o2)c1 | 13.1 | -16.2 | 28.7 | -1.4 | 1.3 | 37.6 | / | / | / | / | /
COC(=O)c1ccc(C(=O)N=c2sccn2C)cc1 | -22.4 | 35.4 | 51.9* | -0.7 | 20.9 | 55.3* | 46.1 | 44.0 | 76.4* | 78.0* | 6.8
COc1cccc(-c2cc(C(=O)Nc3cccnc3)no2)c1 | 3.2 | 64.7* | 80.2* | -3.9 | 7.0 | 55.5* | 47.3 | 78.0* | 93.0* | 83.4* | 28.9
COc1ccc2nc(Nc3ccccc3OC)sc2c1 | 16.5 | 92.3* | 98.4* | 0.2 | 21.7 | 91.6* | 96.3* | 96.5* | 101.2* | 91.0* | 86.6*
COc1ccc(-c2csc(Nc3ccccn3)n2)cc1OC | 0.2 | 9.6 | 1.3 | 0.5 | -1.1 | 4.9 | / | / | / | / | /
COc1ccc(/C=N/Nc2ncc(-c3ccccc3)cn2)c(OC)c1 | -87.7 | -0.9 | -3.2 | 3.4 | 5.9 | -23.9 | / | / | / | / | /
O=C(Nc1c(O)c2ccccc2[nH]c1=O)c1ccco1 | 12.1 | 4.1 | 1.4 | -0.5 | 0.0 | 45.0 | / | / | / | / | /
Nc1ccccc1N=Nc1ccccc1N | -87.6 | 77.4* | 84.6* | 13.1 | 12.1 | 85.9* | 84.8* | 82.8* | 96.4* | 73.1* | 63.6*
Cc1ccc(NC(=O)Nc2ccccc2C(=O)NCc2ccccc2)cc1 | -145.4 | 42.4 | 72.7* | -1.5 | 7.2 | 25.1 | 12.9 | 19.3 | 76.2* | 56.3* | 48.4
O=C(Nc1nc2ccc(Br)cc2s1)c1ccco1 | -75.8 | 58.5* | 62.9* | -5.9 | 0.4 | 74.7* | 33.4 | 64.1* | 90.3* | 69.1* | 30.4
COc1ccc(C2=C(N)c3ccccc3C2=O)cc1 | 22.6 | 37.4 | -25.8 | 2.8 | 0.4 | 54.4* | 52.3* | 48.8 | 82.9* | 73.1* | 7.9
N#CC1=C(N)OC2=C(C(=O)CCC2)C1c1cc2c(cc1Br)OCO2 (centres undefined) | -53.2 | -6.2 | -0.1 | -142.1 | -10.3 | 4.5 | / | / | / | / | /
COc1cccc(N=Nc2c(N)[nH][nH]c2=O)c1 | 37.5 | -0.2 | 21.9 | 2.2 | -7.2 | -0.2 | / | / | / | / | /
CC(=O)OCCN1C(=O)c2cccc3cc([N+](=O)[O-])cc(c23)C1=O | / | -1.4 | -6.0 | / | -3.9 | -14.1 | / | / | / | / | /
COc1ccccc1NC(=S)Nc1cccc2cnccc12 | -121.9 | 1.1 | 81.5* | -20.7 | -6.8 | 91.2* | -10.6 | 9.8 | -3.5 | 3.8 | 0.8
O=C(N/N=C/C=C\c1cccc([N+](=O)[O-])c1)c1cccnc1 | 38.4 | 0.3 | -7.3 | 2.3 | -0.9 | 1.8 | / | / | / | / | /
Cc1[nH]n(-c2ccc([N+](=O)[O-])cc2)c(=O)c1C=NCCc1ccc(S(N)(=O)=O)cc1 | 11.5 | 10.0 | -5.7 | 10.7 | 2.4 | 13.6 | / | / | / | / | /
O=c1c2c(nc3cc(-c4ccccc4)[nH]n13)CCS2 | 14.3 | 68.9* | 11.5 | 1.3 | 0.0 | 78.1* | -23.2 | -11.5 | 6.4 | 11.7 | -2.9
Cc1ccc([N+](=O)[O-])cc1N/C=C1\CCc2ccccc2C1=O | -55.9 | 9.3 | 32.7 | 3.6 | -0.9 | 79.0* | 4.6 | 1.1 | -12.1 | 0.7 | -4.6
O=C(NCCc1ccccc1F)C1CCC(=O)N(Cc2ccccc2F)C1 (centres undefined) | 9.1 | 6.4 | 0.1 | -0.8 | 6.2 | 6.9 | / | / | / | / | /
O=C(OCCCc1cc2ccccc2c(=O)o1)c1ccccc1C(F)(F)F | 8.3 | -4.4 | -9.8 | 1.5 | / | -15.5 | / | / | / | / | /
SMILES | SENP8 block-1 | SENP8 block-2 | SENP7 block | SENP1 inh | Platelet DG rel | SENP6 inh | SENP8 confirm | SENP6 conf | SENP7 confirm | Casp3 select | Luc interf
CCN(C(=O)CN1C(=O)NC(c2ccccc2)(c2ccc(C)c(C)c2)C1=O)C1CCCCC1 (centres undefined) | 0.8 | 0.2 | 5.7 | 0.8 | / | -0.1 | / | / | / | / | /
CCc1ccc(/C=C\C(=O)N2CCCC2)cc1 | 6.5 | -6.5 | 0.4 | 0.4 | 12.2 | 0.6 | / | / | / | / | /
CCOc1ccc(NC(=S)Nc2cccc3cnccc23)cc1 | -42.4 | -2.7 | 63.5* | -7.1 | 9.0 | 86.9* | 13.3 | 33.4 | 22.1 | 12.3 | 15.7
COc1ccc2c(c1)CCC1C2CCC2(C)C(O)C(=O)CC12 (centres undefined) | 15.0 | / | / | 0.2 | / | / | / | / | / | / | /
C/C(=N\NC(=O)c1ccc2c(c1)OCCO2)c1ccccc1 | 15.9 | 86.0* | 95.7* | 0.8 | 71.0* | 88.6* | 1.8 | 86.6* | 99.1* | 94.0* | 81.7*
O=C1C(Cl)=C(Nc2ccccc2O)C(=O)N1c1ccccc1 | 19.0 | 14.1 | 26.8 | 7.9 | -0.2 | 51.6* | 41.7 | 38.1 | 65.7* | 60.1* | 50.8*
CN(CCO)c1nc(N)c2c(N)nc3c(c2c1C#N)CC(=O)N3C1CCCC1 | / | 95.9* | 96.2* | / | -52.7 | 91.3* | 10.9 | 9.6 | -7.3 | -2.2 | -0.9
C=CCn1c(CSc2nc3ccccc3s2)nnc1SCC(=O)NCCN1CCOCC1 | 10.9 | -1.8 | -4.9 | 0.9 | -0.3 | 0.0 | / | / | / | / | /
COc1ccc(-c2ccc3ccccc3n2)cc1 | -416.7 | 93.5* | 98.8* | 1.6 | 3.9 | 94.5* | 92.3* | 96.8* | 100.7* | 94.9* | 74.0*
O=C(Nc1ccc(Cl)cc1)Nc1ccccc1C(=O)O | -391.5 | 96.3* | 99.5* | 0.4 | 52.5* | 95.1* | 7.6 | 100.8* | 103.5* | 99.3* | 47.8
CC(C(=O)O)c1ccc(C(=O)c2ccccc2)s1 (centres undefined) | 7.3 | 52.1* | 40.6 | -1.2 | / | 68.4* | 61.6* | 51.6* | 79.3* | 87.9* | 61.0*
